Screens deposited in PubChem BioAssay by several laboratories.
Compounds with a hit are over-represented: about 3% of the library has one in this group of screens.
aDG glyco up: alpha-DG glycosylation activation. activation, % at 10 µM. AID 624168. 0.22% of 360,000 active. Pro5-aDG cells, alpha-DG glycosylation AlphaScreen (IIH6); 0% Pro5, 100% B10-LARGE cell signal;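 active = activation of at least 8% versus controls, or a plate z-score of at least 8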;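 also: Pro5 are CHO cells carrying HIG-tagged alpha-DG that lacks glycosylation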
Lipid droplet: modulators of hepatic lipid droplet formation | AML12 mouse hepatocytes, oleate lipid droplets, BODIPY imaging | inhibition, % at 6.5 µM | 0.4% of 240,000 active | AID 1656;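 active = lipid droplet intensity inhibited by at least 50%, with more than 500 cells counted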
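Assay system: AML12 hepatocytes (mouse) / Also added: 100 µM oleic acid challenge / Times: overnight treatment with compound plus oleate / Detection: high-content imaging of BODIPY-stained droplets and DAPI nuclei / Evaluation: % inhibition of lipid droplet signal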
NPR1 activator: GC-A (human) enzyme activation. P16066. HEK293 GC-A cells, cGMP TR-FRET, EC30 ANP; 0% at EC30 ANP, 100% saturating ANP. activation, % at 10 µM. 0.14% of 370,000 active. AID 1671463; in the data active = activation above about 40%
NPR2 activator: GC-B (human) receptor activation; P20594; HEK293-GC-B cells, CNP EC30, cGMP TR-FRET; 0% at EC30 CNP, 100% saturating CNP; activation, % at 10 µM; 0.11% of 370,000 active; AID 1920062;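 active = activation at 10 µM reaching about 35% in either raw or pattern-adjusted values, limit read from the data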
JMJD2C inh: blocks human GASC-1 demethylase activity. 0.069% of 330,000 active. Q9H3R0. AID 2099. GST-JMJD2C(1-420) H3K9me3 demethylation, DELFIA europium. inhibition, % at 2.35 µM;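 active = more than half of a compound's replicate wells show inhibition beyond 50%, single wells judged on their own value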;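 also: signal counts dimethyl H3K9 product captured on neutravidin plate; 0% = median of DMSO wells and 100% = 0.3 times that DMSO median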
Target sequence (Q9H3R0 1-420 limits assumed): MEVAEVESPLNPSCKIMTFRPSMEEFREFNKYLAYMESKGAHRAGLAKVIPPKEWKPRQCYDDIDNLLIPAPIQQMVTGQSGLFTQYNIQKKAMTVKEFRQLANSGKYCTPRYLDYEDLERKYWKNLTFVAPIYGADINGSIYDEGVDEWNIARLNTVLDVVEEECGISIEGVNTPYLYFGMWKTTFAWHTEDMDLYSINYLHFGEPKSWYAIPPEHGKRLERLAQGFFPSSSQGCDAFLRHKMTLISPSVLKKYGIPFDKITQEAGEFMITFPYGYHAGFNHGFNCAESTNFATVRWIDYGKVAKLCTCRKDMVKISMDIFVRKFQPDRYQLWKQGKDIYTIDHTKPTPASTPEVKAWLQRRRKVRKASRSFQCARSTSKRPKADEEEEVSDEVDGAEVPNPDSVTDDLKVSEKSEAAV
GRIN3A LBD mod: modulators (binders) of human NR3A ligand-binding domain | Tm shift relative to glycine control, % at 25 µM | 2.5% of 340,000 active | NR3A LBD differential scanning fluorimetry, Tm shift; 0% = protein alone, 100% = glycine-bound protein;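 active = melting temperature shift of at least 10% of the positive control shift, at one fixed dose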
* marks the source's active call; other numbers are inactive results; · = not tested or not shown.

SMILES | aDG glyco up | Lipid droplet | NPR1 activator | NPR2 activator | JMJD2C inh | GRIN3A LBD mod
CC1(C)C2CCC1(C)C(OC(=O)CC(=O)O)C2 (stereo unspecified) | · | -15.1 | 1.4 | -6.8 | -1.2 | 10.3*
O=C(N/C(=C/c1cccc([N+](=O)[O-])c1)C(=O)N1CCCCCC1)c1cccs1 | 0.1 | -4.1 | -0.1 | 4.4 | -1.8 | 14.9*
CC1CN(Cc2ccccc2)c2nc3c(c(=O)[nH]c(=O)n3C)n2C1 (stereo unspecified) | 0.2 | -9.3 | -8.3 | -12.0 | 1.9 | 28.8*
COc1ccc2cc(-c3ccsc3)ncc2c1 | 0.0 | · | 0.8 | -5.7 | -7.2 | 30.4*
CC(C)C[C@H]1CNC(=S)N1C[C@H]1CCCN1C[C@H](Cc1ccc(O)cc1)N1C[C@H](Cc2ccccc2)N(CCc2ccccc2)C1=S | 0.4 | · | -3.4 | -0.9 | · | ·
COc1ccc(NC(=O)NCCc2cccc(Cl)c2)cc1OC | -0.1 | 8.5 | 8.7 | 7.7 | 9.0 | 16.1*
COC(=O)C1OC(OC2CC[C@]3(C)C(CC[C@@]4(C)[C@@H]3CC=C3[C@@H]5CC(C)(C)CC[C@]5(C(=O)OC5OC(CO)C(O)C(O)C5O)CC[C@]34C)C2(C)C)C(O)C(O)C1O[C@H]1OCC(O)C(O)C1O (stereo partly specified) | 0.9 | · | · | · | 6.9 | 14.6*
O=C(Cc1c(F)c(F)c(F)c(F)c1F)Nc1nc(-c2ccccc2)cs1 | 0.3 | -38.6 | 6.1 | 0.8 | 5.0 | 11.8*
Cc1ccc(-c2nnn(CC(=O)N(Cc3ccccc3)C(C(=O)NC(C)(C)C)c3ccncc3)n2)o1 (stereo unspecified) | 0.1 | 12.8 | -2.2 | -9.8 | 11.3 | 14.2*
COC(=O)c1c(-c2ccc(OC)cc2)c2c(c3c4cc(OC)ccc4n(C(=O)c4ccccc4)c13)C(=O)N(C)C2 | · | · | 1.7 | 0.9 | · | ·
O=S1(=O)CC2c3ccc(F)cc3CN2CN1CCc1ccccc1 (stereo unspecified) | · | · | -2.6 | -5.5 | · | ·
CCOc1ccc(NC(=O)c2sc3nc(C)nc(N4CCOCC4)c3c2C)cc1 | -0.1 | 6.5 | 8.6 | -0.5 | 2.2 | 16.5*
CC(C)(C)CC(=O)NC(=S)Nc1ccccc1C(F)(F)F | 0.4 | · | -0.3 | -1.5 | 16.1 | 14.0*
c1ccc(Cn2ccc3ccc(-c4ccc5ccn(Cc6ccc(-c7ccccc7)cc6)c5c4)cc32)cc1 | · | · | 0.9 | -4.6 | · | ·
CCOc1ccccc1N(CC(=O)N1CCN(Cc2ccccc2)CC1)S(=O)(=O)c1ccccc1 | 0.1 | · | 0.9 | 2.0 | · | ·
CCOC(=O)/C(C#N)=C\c1ccc(OCC(=O)Nc2ccc(C)cc2C)c(OC)c1 | 0.2 | · | 46.5* | 2.1 | 7.4 | 2.8
CCc1nn(CC(=O)NCCCN(CC)Cc2ccccc2)c(=O)c2cc3sccc3n12 | -0.1 | -30.4 | -10.7 | -8.1 | 4.3 | 0.3
c1ccc(-c2nccc(-c3ccco3)n2)nc1 | 0.5 | 3.5 | 2.2 | 3.0 | -8.6 | 0.8
O=C(Nc1ccc(NC(=O)c2cccs2)cc1)c1ccco1 | 0.0 | 8.8 | -2.3 | -4.5 | 5.0 | 20.2*
O=C(NCCc1nc2ccccc2n1C/C=C/c1ccccc1)C1CCCCC1 | · | · | -20.9 | -26.2 | · | ·
c1ccn2c(SCc3cn4ccsc4n3)nnc2c1 | -0.2 | -6.6 | 0.5 | 1.6 | 51.2* | -0.7
CN(C)S(=O)(=O)c1cccc(NC(=S)Nc2ccc(Cl)cc2Cl)c1 | 0.0 | 0.4 | 4.5 | 6.5 | 1.0 | 1.9
COc1ccc(NC(=O)CSc2nnc3c4c(nc(-c5ccccc5)n23)CC(C)(C)OC4)cc1 | -0.6 | 1.9 | -5.4 | -4.3 | -9.1 | -5.4
Cc1ccc2[nH]c3c(N4CCc5ccccc5C4)ncnc3c2c1 | 6.7* | · | 14.5 | 13.8 | 9.7 | -8.4
O=C(Nc1cccnc1)c1ccc(COc2ccccc2Br)o1 | 1.3 | 0.4 | 8.2 | -4.2 | 6.0 | -40.8
COc1ccc(/C=C2\CC3(OC(=O)c4ccco4)CCCN2C3)cc1 (stereo unspecified) | · | · | -3.2 | -0.3 | · | ·
